# According to ChEMBL document CHEMBL1667761, “3-benzylamino-β-carboline derivatives induce apoptosis through G2/M arrest in human carcinoma cells HeLa S-3” (Eur J Med Chem, 2011):
# Activity calls are given as the source filed them. No cut-off for these calls is given here.
# Key:
# [1] = Antitumor activity against human HeLaS3 cells after 24 to 72 hrs by MTT assay; type: functional, cell-based, HeLa S3
# How it was run: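 HeLa S-3 cells (MEM, 10% FBS, HEPES, NEAA, 2 mM L-glutamine, 5% CO2, 37 °C) seeded at 2 × 10⁴ cells/ml and cultured 3 h before exposure for 24–72 h at 37 °C. MTT (2 mg/ml) added for 4 h at 37 °C, formazan dissolved in DMSO, A540 read. Viability is expressed as % of control. IC50 is the concentration giving 50% growth inhibition, mean ± S.D. of four independent experiments run in triplicate.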
# [2] = Cell cycle arrest in human HeLaS3 cells assessed as accumulation at S phase at 5 uM after 6 hrs by flow cytometry; type: functional, cell-based; conditions: HeLa S3
# How it was run: (§1)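 HeLa S-3 cells exposed for 6, 12 or 24 h. Cells washed twice in ice-cold PBS, fixed in ice-cold 70% ethanol, and resuspended with 0.1 mg/ml RNase. Stained with […] PI and analysed by flow cytometry. Phase distribution (sub-G1, G1, S, G2/M) is reported as percentage of cells. Controls were untreated.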
# [3] = Cell cycle arrest in human HeLaS3 cells assessed as accumulation at sub-G1 phase at 5 uM after 6 hrs by flow cytometry; type: functional, cell-based; conditions: HeLa S3; how it was run: as §1
# [4] = Cell cycle arrest in human HeLaS3 cells assessed as accumulation at G1 phase at 1 uM after 24 hrs by flow cytometry; type: functional, cell-based; conditions: HeLa S3; how it was run: as §1
# [5] = Cell cycle arrest in human HeLaS3 cells assessed as accumulation at G1 phase at 1 uM after 12 hrs by flow cytometry; type: functional, cell-based; conditions: HeLa S3; how it was run: as §1
# [6] = Cell cycle arrest in human HeLaS3 cells assessed as accumulation at G2/M phase at 5 uM after 6 hrs by flow cytometry; type: functional, cell-based; conditions: HeLa S3; how it was run: as §1
# [7] = Cell cycle arrest in human HeLaS3 cells assessed as accumulation at S phase at 5 uM after 24 hrs by flow cytometry; type: functional, cell-based; conditions: HeLa S3; how it was run: as §1
# [8] = Cell cycle arrest in human HeLaS3 cells assessed as accumulation at G1 phase at 5 uM after 24 hrs by flow cytometry; type: functional, cell-based; conditions: HeLa S3; how it was run: as §1
# [9] = Cell cycle arrest in human HeLaS3 cells assessed as accumulation at sub-G1 phase at 1 uM after 12 hrs by flow cytometry; type: functional, cell-based; conditions: HeLa S3; how it was run: as §1
# [10] = Cell cycle arrest in human HeLaS3 cells assessed as accumulation at S phase at 5 uM after 12 hrs by flow cytometry; type: functional, cell-based; conditions: HeLa S3; how it was run: as §1
# HeLa S3 [11] = assay: Induction of apoptosis in human HeLaS3 cells assessed as cleaved caspase-3 at 5 times IC50 by Western blot method; type: functional, cell-based
# How it was run: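 HeLa S-3 cells treated for 24 h at 5-fold the IC50, alongside non-treated controls. Cells lysed in RIPA buffer (pH 8.0) with protease inhibitors and the whole-cell extract separated by SDS-PAGE, then transferred to PVDF. Blots blocked in 5% skim milk/TTBS and probed with anti-cdc2, cdk2 or cleaved caspase-3 antibodies (1:1000). β-actin (1:5000) served as loading control. Detection by HRP secondary antibody and ECL.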
# [12] = Cell cycle arrest in human HeLaS3 cells assessed as accumulation at sub-G1 phase at 5 uM after 12 hrs by flow cytometry; type: functional, cell-based; conditions: HeLa S3; how it was run: as §1
# [13] = Cell cycle arrest in human HeLaS3 cells assessed as accumulation at S phase at 1 uM after 24 hrs by flow cytometry; type: functional, cell-based; conditions: HeLa S3; how it was run: as §1
# [14] = Cell cycle arrest in human HeLaS3 cells assessed as accumulation at G1 phase at 1 uM after 6 hrs by flow cytometry; type: functional, cell-based; conditions: HeLa S3; how it was run: as §1
# [15] = Cell cycle arrest in human HeLaS3 cells assessed as accumulation at G2/M phase at 5 uM after 12 hrs by flow cytometry; type: functional, cell-based; conditions: HeLa S3; how it was run: as §1
# [16] = Cell cycle arrest in human HeLaS3 cells assessed as accumulation at S phase at 1 uM after 6 hrs by flow cytometry; type: functional, cell-based; conditions: HeLa S3; how it was run: as §1
# [17] = Cell cycle arrest in human HeLaS3 cells assessed as accumulation at G1 phase at 5 uM after 12 hrs by flow cytometry; type: functional, cell-based; conditions: HeLa S3; how it was run: as §1
# HeLa S3 [18] = assay: Induction of apoptosis in human HeLaS3 cells assessed as DNA fragmentation upto 48 hrs by agarose gel electrophoresis; type: functional, cell-based
# How it was run: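 HeLa S-3 cells exposed for 12–48 h, then pellets lysed in 0.6% sarcosine, 20 mM Tris-HCl pH 7.4, 20 mM EDTA. Lysate treated with RNase A for 2 h at 50 °C, then proteinase K overnight at 50 °C. DNA extracted with phenol/chloroform, run on 2% agarose in TAE at 50 V, stained with ethidium bromide, and visualised under UV.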
# HeLa S3 [19] = assay: Induction of apoptosis in human HeLaS3 cells assessed as appearance of fragmented nuclei at 10 times IC50 after 48 hrs by Hoechst staining; type: functional, cell-based
# How it was run: (§2)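 Stained with Hoechst 33342 (1 µg/ml) for 40 min at 37 °C. Nuclei were examined by confocal laser microscopy, and apoptosis was scored from chromatin condensation and fragmented nuclei.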
# [20] = Cell cycle arrest in human HeLaS3 cells assessed as accumulation at G2/M phase at 1 uM after 6 hrs by flow cytometry; type: functional, cell-based; conditions: HeLa S3; how it was run: as §1
# [21] = Cell cycle arrest in human HeLaS3 cells assessed as accumulation at G2/M phase at 1 uM after 12 hrs by flow cytometry; type: functional, cell-based; conditions: HeLa S3; how it was run: as §1
# [22] = Cell cycle arrest in human HeLaS3 cells assessed as accumulation at sub-G1 phase at 1 uM after 24 hrs by flow cytometry; type: functional, cell-based; conditions: HeLa S3; how it was run: as §1
# [23] = Cell cycle arrest in human HeLaS3 cells assessed as accumulation at sub-G1 phase at 1 uM after 6 hrs by flow cytometry; type: functional, cell-based; conditions: HeLa S3; how it was run: as §1
# [24] = Cell cycle arrest in human HeLaS3 cells assessed as accumulation at G2/M phase at 5 uM after 24 hrs by flow cytometry; type: functional, cell-based; conditions: HeLa S3; how it was run: as §1
# HeLa S3 [25] = assay: Induction of apoptosis in human HeLaS3 cells assessed as appearance of fragmented nuclei at 5 times IC50 after 48 hrs by Hoechst staining; type: functional, cell-based; how it was run: as §2
# [26] = Cell cycle arrest in human HeLaS3 cells assessed as accumulation at S phase at 1 uM after 12 hrs by flow cytometry; type: functional, cell-based; conditions: HeLa S3; how it was run: as §1
# [27] = Cell cycle arrest in human HeLaS3 cells assessed as accumulation at G1 phase at 5 uM after 6 hrs by flow cytometry; type: functional, cell-based; conditions: HeLa S3; how it was run: as §1
# [28] = Cell cycle arrest in human HeLaS3 cells assessed as accumulation at G2/M phase at 1 uM after 24 hrs by flow cytometry; type: functional, cell-based; conditions: HeLa S3; how it was run: as §1
# [29] = Cell cycle arrest in human HeLaS3 cells assessed as accumulation at sub-G1 phase at 5 uM after 24 hrs by flow cytometry; type: functional, cell-based; conditions: HeLa S3; how it was run: as §1
smiles,measurement,setting,value
CNc1cc2c(cn1)[nH]c1ccccc12,IC50,"[1]; Homo sapiens, HeLa S3",101 µM
CC(C)(C)OC(=O)NCCOc1cccc(CNc2cc3c(cn2)[nH]c2ccccc23)c1,IC50,"[1]; Homo sapiens, HeLa S3",16 µM
C[n+]1cc2[nH]c3ccccc3c2cc1NCc1ccccc1,IC50,[1]; hela s3,99 µM
c1ccc(CCNc2cc3c(cn2)[nH]c2ccccc23)cc1,IC50,"[1]; Homo sapiens, HeLa S3",22 µM
c1ccc2c(c1)[nH]c1cnc(NCC3CCCCC3)cc12,Activity,[2],12.7%
same,Activity,[3],2.6%
same,Activity,[4],68.2%
same,Activity,[5],58.4%
same,Activity,[6],31.4%
same,Activity,[7],13.8%
same,Activity,[8],29.7%
same,Activity,[9],2.5%
same,Activity,[10],12.3%
same,Activity,HeLa S3 [11],inactive
same,Activity,[12],3%
same,Activity,[13],14.7%
same,Activity,[14],48.4%
same,Activity,[15],27.4%
same,Activity,[16],19.7%
same,Activity,[17],56.7%
same,Activity,HeLa S3 [18],inactive
same,Activity,HeLa S3 [19],Active
same,Activity,[20],23.1%
same,Activity,[21],28.9%
same,Activity,[22],1.7%
same,Activity,[23],3.5%
same,Activity,[24],50.5%
same,Activity,HeLa S3 [25],inactive
same,IC50,"[1]; Homo sapiens, HeLa S3",5.2 µM
same,Activity,[26],10.5%
same,Activity,[27],51%
same,Activity,[28],15.7%
same,Activity,[29],2.8%
COC(=O)c1cccc(CNc2cc3c(cn2)[nH]c2ccccc23)c1,IC50,"[1]; Homo sapiens, HeLa S3",17 µM
CC(C)CNc1cc2c(cn1)[nH]c1ccccc12,IC50,"[1]; Homo sapiens, HeLa S3",13 µM
CCNc1cc2c3ccccc3nc-2c[nH]1,IC50,"[1]; Homo sapiens, HeLa S3",19 µM
c1ccc(CCCNc2cc3c(cn2)[nH]c2ccccc23)cc1,IC50,"[1]; Homo sapiens, HeLa S3",21 µM
